# Experimental data as given in ChEMBL document CHEMBL1148362 (J Med Chem, 2004).
# Legend:
# CCRF-CEM = test: Inhibition of cell growth in CEM leukemia T cells was determined; format: functional; settings: Homo sapiens
# Jurkat = test: Inhibition of IL-2 production was determined in Jurkat cells after PMA/PHA activation by Enzyme immunoassay; format: functional, cell-based; settings: Homo sapiens
# Summary of the method: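 Human Jurkat leukemia T-cells exposed to test agents 30 min before PMA activation. Cell-free supernatants collected after 24 h and total IL-2 quantified by competitive enzyme immunoassay. Dose–response tested up to 10 μM. IC50 derived. PDTC control included in all experiments.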
# THP-1 = test: Inhibition of TNF-alpha production was determined in THP-1cells after LPS activation by Enzyme immunoassay; format: functional, cell-based; settings: Homo sapiens
# Summary of the method: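 Human monocytic THP-1 cells treated 30 min before LPS activation, then incubated 3 h. TNF-α in the output measured by competitive enzyme immunoassay and IC50 derived. Values are mean of two experiments with standard deviation. PDTC served as control.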
# [1] = system: Nuclear factor NF-kappa-B (Homo sapiens); test: Inhibition of DNA binding of NF-uM) PMA/PHA activated Jurkat cells; No significant inhibition
GI50 (CCRF-CEM),IC50 (Jurkat),IC50 (THP-1),inhibition [1],SMILES
14300 nM,> 10 µM,> 10 µM,No effect,Cn1c2c(c3ccccc31)/C(=C1\N=C(N)NC1=O)CCNC2=O
1610 nM,2.41 µM,1.36 µM,,NC1=NC(=O)/C(=C2\CCNC(=O)c3[nH]c(Br)cc32)N1 [HYMENIALDISINE]
1730 nM,3.55 µM,8.16 µM,,Nc1nc(C2=C3C(=Nc4ccccc43)C(=O)NCC2)c(O)[nH]1
